Results from different studies.
Cell line: HL-60
Read-out: cell growth or viability

For COc1cc([C@@H]2c3cc4c(cc3[C@@H](O[C@@H]3O[C@@H]5CO[C@@H](C)O[C@H]5[C@H](O)[C@H]3O)[C@H]3COC(=O)[C@H]23)OCO4)cc(OC)c1O, the IC50 was 0.3 µM (MTS; 72 h).
The IC50 of O=C(NO)c1ccc(Cn2cnc3c(Nc4ccc(Br)cc4F)ncnc32)cc1 is reported as 5.98 µM (MTT; 72 h).
The IC50 of O=c1cc(OCc2cc(-c3ccccc3)no2)c2ccccc2o1 is reported as > 100 µM (MTS; 72 h).
With COc1cc([C@@H]2c3cc4c(cc3[C@@H](O[C@@H]3O[C@@H]5CO[C@@H](C)O[C@H]5[C@H](O)[C@H]3O)[C@H]3COC(=O)[C@H]23)OCO4)cc(OC)c1O the IC50 was 1.22 µM (XTT; 75 h).
With N#Cc1ccc(-c2cc(COc3cc(C(F)(F)F)nc4ccccc34)on2)cc1 the IC50 was 62.2 µM (MTS; 72 h).
O=C(NO)c1ccc(Cn2cnc3c(Nc4ccc(F)c(Cl)c4)ncnc32)cc1 gave an IC50 of 2.55 µM (MTT; 72 h).
The IC50 of O=C(CSc1nc2ccccc2s1)N/N=C/c1ccc(OCC(=O)Nc2cccc(Br)c2)cc1 is reported as > 100 µM (MTS; 72 h).
For c1ccc(-c2cc(CNc3cccc4cccnc34)on2)nc1, the IC50 was 64.8 µM (MTS; 72 h).
COc1ccc(Nc2ncnc3c2ncn3Cc2ccc(C(=O)NO)cc2)cc1 gave an IC50 of 1.98 µM (MTT; 72 h).
For O=C(CSc1nc2ccccc2s1)N/N=C/c1ccc(OCC(=O)Nc2cccc([N+](=O)[O-])c2)cc1, the IC50 was > 100 µM (MTS; 72 h).
FC(F)(F)c1ccc(-c2cc(CNc3cccc4cccnc34)on2)cc1 has an IC50 of > 100 µM (MTS; 72 h).
Nc1cccc2c1C(=O)N(C1CCC(=O)NC1=O)C2=O (stereo not drawn) gave an IC50 of > 10 µM (CCK-8; 7 days).
